# TRPC4 act = opens the mouse TRPC4 cation channel; B-score at 10 µM; 310,000 tested, 0.49% active; HEK293 TRPC4beta/mu-opioid, Fluo4 calcium fluorescence; hits give high values;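 active = B-score above 5 SD of library B-scores, and initial fluorescence ratio not above library mean plus 5 SD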;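 note: positive B-score marks a calcium rise read as TRPC4 activation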
#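 Material: HEK293 stable line with TRPC4beta plus mu-opioid receptor; technique: Fluo4 calcium-sensitive dye fluorescence, kinetic, 1 Hz baseline; timing: Fluo4 dye loading 45 min at room temperature, 110 s recording; controls: assay buffer as low control, maximal DAMGO as high control; read-out: integrated baseline-normalised fluorescence ratio, converted to per-well B score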
# TRPC4 block = blocks the mouse TRPC4 cation channel; Q9QUQ5; HEK293 TRPC4beta/mu-opioid, DAMGO-evoked Fluo4 calcium flux; hits give low values; B-score at 10 µM; 300,000 tested, 0.39% active;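 active = B-score over 3 SD under the library average, no early fluorescence shift, positive overall ratio signal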
#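 Signal: kinetic Fluo4 fluorescence imaging of calcium influx. Material: stable TRPC4beta/mu-opioid receptor HEK293 cells. Probe or stimulus: DAMGO in two steps, submaximal then maximal.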
# TRPC4 potent = allosterically enhances the mouse TRPC4 cation channel; HEK293 TRPC4beta/mu-opioid, DAMGO EC20, Fluo-4 Ca2+ flux; hits give high values; 310,000 tested, 0.42% active; B-score at 10 µM;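 active = B-score of calcium response area above 5 SD of library B-scores, with initial fluorescence ratio within 5 SD of library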;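 note: B-score of integrated fluorescence ratio over time as area under calcium response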
# TRPC6 activator = activators of mouse TRPC6 channel; Q61143; B-score at 10 µM; HEK293-TRPC6 membrane potential dye fluorescence; hits give high values; 310,000 tested, 0.13% active;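 active = B-score of the integrated fluorescence ratio above library mean plus 3 SD, and starting fluorescence ratio within library mean plus 5 SD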;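 note: higher score means more depolarization so channel activation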
# Target sequence (Q61143 whole entry, looked up): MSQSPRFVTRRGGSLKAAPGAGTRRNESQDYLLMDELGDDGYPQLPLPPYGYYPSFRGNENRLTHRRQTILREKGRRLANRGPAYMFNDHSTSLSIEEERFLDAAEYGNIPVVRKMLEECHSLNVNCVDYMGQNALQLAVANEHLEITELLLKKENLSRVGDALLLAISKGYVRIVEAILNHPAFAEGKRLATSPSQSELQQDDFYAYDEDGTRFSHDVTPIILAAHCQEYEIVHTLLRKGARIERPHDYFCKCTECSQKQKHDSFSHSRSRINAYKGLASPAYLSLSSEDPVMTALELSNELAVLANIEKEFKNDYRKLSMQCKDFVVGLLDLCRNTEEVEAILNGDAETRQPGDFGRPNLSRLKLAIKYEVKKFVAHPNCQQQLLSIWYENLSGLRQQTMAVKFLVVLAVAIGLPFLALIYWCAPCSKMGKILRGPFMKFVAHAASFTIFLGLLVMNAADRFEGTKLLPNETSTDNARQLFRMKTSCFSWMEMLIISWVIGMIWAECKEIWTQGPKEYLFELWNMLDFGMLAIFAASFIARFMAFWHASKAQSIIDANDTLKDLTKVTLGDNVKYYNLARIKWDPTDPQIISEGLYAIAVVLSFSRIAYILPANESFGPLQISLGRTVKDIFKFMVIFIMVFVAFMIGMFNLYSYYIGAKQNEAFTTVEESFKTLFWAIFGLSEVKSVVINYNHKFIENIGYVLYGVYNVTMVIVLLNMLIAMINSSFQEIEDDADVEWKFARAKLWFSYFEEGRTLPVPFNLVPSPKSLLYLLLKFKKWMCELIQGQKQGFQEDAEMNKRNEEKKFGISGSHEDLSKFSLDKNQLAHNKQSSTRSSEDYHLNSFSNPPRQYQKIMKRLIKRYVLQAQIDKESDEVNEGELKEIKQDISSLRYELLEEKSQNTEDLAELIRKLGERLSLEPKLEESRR
# TRPC6 inhibitor = mouse TRPC6 channel inhibition; Q61143; HEK293-TRPC6, membrane potential dye, ACh-evoked depolarization; hits give low values; B-score at 10 µM; 310,000 tested, 1.1% active; AID 2553;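 active = B-score under library mean minus 3 SD, initial fluorescence not abnormally high, positive integrated signal ratio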;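 note: B-score derived from integrated fluorescence ratio over the kinetic read; more negative B-score means stronger inhibition of depolarization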
# TRPC4 sel inh 2 = second check of whether TRPC6 inhibitors also affect mouse TRPC4 | 920 tested, 42% active | HEK293 TRPC4/MOR, membrane potential dye fluorescence; channel activated by saturating DAMGO dose | shares compounds with TRPC6 inhibitor | inhibition, % at 10 µM;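 active = compounds whose fluorescence signal differed from control wells by over 3 SD, either direction, in both duplicate plates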
# TRPC4 spec = mouse TRPC4 off-target activity of TRPC6 inhibitors; shares compounds with TRPC6 inhibitor; HEK293 TRPC4/mu-opioid, membrane potential fluorescence; activity change, negative = inhibition, % at 10 µM; 920 tested, 61% active;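 active = rise or fall in signal beyond 3 SD of buffer-only wells in both replicate plates, either sign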;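 note: integrated kinetic ratio of fluorescence range over baseline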
# HEK293 MPD ctr 2-1 = parental HEK293 nonspecific activity of TRPC6 inhibitors, second screen; shares compounds with TRPC6 inhibitor; parental HEK293 membrane potential dye fluorescence; maximal acetylcholine challenge after compound addition; signal change vs control, % at 10 µM; 920 tested, 31% active; AID 2779;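 active = membrane potential signal moving either way by over 3 SD of the maximum-effect control, in both duplicate plates, meaning non-specific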
# HEK293 MPD ctr-1 = parental HEK293 nonspecific activity of TRPC6 inhibitors | shares compounds with TRPC6 inhibitor | parental HEK293 membrane potential dye fluorescence | 920 tested, 60% active | membrane potential signal change, % at 10 µM | AID 2780;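 active = membrane potential signal shifting up or down by more than 3 SD of buffer-only wells, on both duplicate plates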
# HEK293 MPD ctr-2 = counter-screen for TRPC6 modulators: effect in parental HEK293 cells; AID 488924; membrane potential signal change, % at 10 µM; 2,400 tested, 51% active; membrane potential dye fluorescence; shares compounds with TRPC6 inhibitor;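 active = membrane potential signal moves up or down beyond 5 SD from buffer-only wells, on both duplicate plates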
# HEK293 MPD ctr 2-2 = parental HEK293 nonspecific activity of TRPC6 modulators, second screen; inhibition, % at 10 µM; 2,400 tested, 14% active; AID 488926; membrane potential dye fluorescence; after compound, maximal acetylcholine stimulation; shares compounds with TRPC6 inhibitor;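 active = membrane potential signal drops by more than 5 SD from the mean control signal, in both duplicate plates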;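 note: plate controls were acetylcholine ECmax control wells for no effect and buffer only wells for full effect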
# TRPC4 ctr mod = tests whether TRPC6 modulators also affect mouse TRPC4 | shares compounds with TRPC6 inhibitor | HEK293 TRPC4/mu-opioid, membrane potential fluorescence | percent change from control (negative = decrease, positive = increase), % at 10 µM | 2,400 tested, 69% active | AID 488927;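 active = membrane potential signal moved up or down beyond 5 SD of buffer control wells, in both duplicate plates, actives on both sides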;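 note: plate controls were assay buffer wells for no effect and DAMGO maximal-effect wells for full effect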
# TRPC4/MOR inh 2 = second check of whether TRPC6 modulators also affect mouse TRPC4 | 2,400 tested, 55% active | HEK293 TRPC4/mu-opioid, membrane potential dye fluorescence; stimulated with maximal-effect DAMGO | shares compounds with TRPC6 inhibitor | inhibition, % at 10 µM | AID 488928;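 active = drop in membrane potential signal beyond 5 SD of the control wells in both duplicate plates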;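 note: TRPC4 counter screen for TRPC6 hits run under conditions tuned for TRPC6 not TRPC4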
# TRPC6 inh conf = mouse TRPC6 inhibitor confirmation; HEK293-TRPC6, membrane potential dye, ACh-evoked depolarization; shares compounds with TRPC6 inhibitor; inhibition, % at 10 µM; 3,300 tested, 43% active; AID 488960;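 active = fluorescence ratio falls more than 5 SD below the full-stimulation control mean, in both duplicate runs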;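 note: integrated fluorescence ratio of peak minus minimum over baseline after agonist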
# TRPC6 act conf = mouse TRPC6 activator confirmation | 2,800 tested, 11% active | activation, % at 10 µM | HEK293-TRPC6 membrane potential dye fluorescence, FDSS | shares compounds with TRPC6 inhibitor;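 active = ratio signal rise beyond 5 SD above unstimulated control wells' mean, seen in both duplicate runs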;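 note: plate controls were buffer EC0 wells for no effect and acetylcholine ECmax response for full effect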
# Starred values were filed as active, the others as inactive; i = inactive; · = not tested or not shown. The list is not random: actives were taken first. Their share in the collection is about 2.3%.
SMILES,TRPC4 act,TRPC4 block,TRPC4 potent,TRPC6 activator,TRPC6 inhibitor,TRPC6 inh conf,TRPC6 act conf,others
Cc1ccc(-c2cc(-c3ccc(C)cc3)[n+](C)o2)cc1,i,i,i,i,i,·,·,
O=C(C1CC(c2ccccc2O)=NO1)N1CCC2(CC1)OCCO2 (centres undefined),i,i,i,i,i,·,·,
CCc1cc2c(N3CCN(C)CC3)ncnc2s1,i,i,i,i,i,·,·,
COc1ccccc1OCC#CCN1CCCC(C)C1 (centres undefined),i,i,i,i,i,·,·,
COc1cccc(OCc2cc(C(=O)N3C[C@H]4C[C@@H](C3)c3cccc(=O)n3C4)no2)c1,i,i,i,i,i,·,·,
COc1cc(C[C@@H](C)N)c(OC)cc1I,i,i,i,i,-5.15*,41.5%*,i,HEK293 MPD ctr-2=i;HEK293 MPD ctr 2-2=i;TRPC4 ctr mod=i;TRPC4/MOR inh 2=41.5%*
Cc1ccc(-c2cc(-c3ccc(C)cc3)[n+](-c3ccccc3)c(-c3ccc(C)cc3)c2)cc1,82*,i,i,i,-8.66*,101.4%*,i,TRPC4 sel inh 2=41.0%*;TRPC4 spec=3.5%*;HEK293 MPD ctr 2-1=i;HEK293 MPD ctr-1=6.0%*
CN1CC(C(=O)c2ccc(Cl)cc2)C(c2ccc(Cl)cc2Cl)C1 (centres undefined),i,i,i,i,i,·,·,
COc1cc2c(cc1OC)-c1c(OC)c(OC)c(OC)c3ccnc(c13)C2=O,i,i,i,i,-7.04*,56.5%*,i,HEK293 MPD ctr-2=-141.5%*;HEK293 MPD ctr 2-2=i;TRPC4 ctr mod=-29.0%*;TRPC4/MOR inh 2=73.5%*
CCC(C)C1NC(=O)C(C(C)=O)=C1O (centres undefined),i,i,i,i,i,·,·,
CN1CCC(O)(c2ccc(Cl)cc2)C(C(=O)c2ccc(Cl)cc2)C1 (centres undefined),i,i,i,i,-5.44*,i,i,HEK293 MPD ctr-2=i;HEK293 MPD ctr 2-2=i;TRPC4 ctr mod=i;TRPC4/MOR inh 2=35.0%*
OCC[n+]1c2ccccc2nc2ccc(N3CCOCC3)cc21,i,i,i,i,-10*,82.0%*,i,HEK293 MPD ctr-2=-273.5%*;HEK293 MPD ctr 2-2=104.0%*;TRPC4 ctr mod=-47.0%*;TRPC4/MOR inh 2=72.0%*
c1ccc2c(c1)CC1CNCc3cccc(c31)S2 (centres undefined),i,i,i,i,-7.08*,66.2%*,i,TRPC4 sel inh 2=62.0%*;TRPC4 spec=i;HEK293 MPD ctr 2-1=i;HEK293 MPD ctr-1=i
CCC(CO)(C(=O)OC1C[N+]2(C)CCC1CC2)c1ccccc1 (centres undefined),i,i,i,i,-11.5*,97.2%*,i,TRPC4 sel inh 2=i;TRPC4 spec=i;HEK293 MPD ctr 2-1=-30.5%*;HEK293 MPD ctr-1=i
CC(=NCCCN1CCOCC1)c1c(O)[nH]c(=O)[nH]c1=O,i,i,i,i,i,·,·,
C[n+]1c(-c2ccccc2)c2cc(N)ccc2c2ccc(N)cc21,i,i,i,i,-6.7*,56.5%*,i,HEK293 MPD ctr-2=-208.5%*;HEK293 MPD ctr 2-2=80.0%*;TRPC4 ctr mod=-73.0%*;TRPC4/MOR inh 2=67.5%*
CN1CCN(Cc2ccc3ccccc3c2)CC1,i,i,i,i,i,·,·,
Cc1ccc(-c2cc(-c3ccccc3)cc(-c3ccccc3)[n+]2-c2ccccc2)cc1,i,i,33*,i,-9.6*,95.8%*,i,TRPC4 sel inh 2=54.0%*;TRPC4 spec=14.1%*;HEK293 MPD ctr 2-1=i;HEK293 MPD ctr-1=8.2%*
C[n+]1c(-c2ccccc2)cc(-c2ccc(Cl)cc2)cc1-c1ccccc1,i,i,i,i,i,·,·,
CCN1CCN(c2ncnc3ccc(Br)cc23)CC1,i,i,i,i,-7.62*,i,i,TRPC4 sel inh 2=i;TRPC4 spec=i;HEK293 MPD ctr 2-1=i;HEK293 MPD ctr-1=-192.5%*
Cc1cccc(-n2c(O)c(C=NCc3cccnc3)c(=O)[nH]c2=O)c1C,i,i,i,i,i,·,·,
O=C(COc1ccc2ccc(=O)oc2c1)N1CCC(C(=O)O)(c2ccccc2)CC1,i,i,i,i,i,·,·,
Cn1c(O)c(/C=C/C=Nc2ccccc2)c(=O)n(C)c1=S,i,i,i,i,i,·,·,
O=P1(NCc2ccco2)COc2ccccc2OC1,i,i,i,i,i,·,·,
O=c1c2ccc(Cl)cc2[nH]c(=S)n1-c1cccnc1,i,i,i,i,i,·,·,
C[N+]12CCC(CC1)C(C(O)(c1cccc(Cl)c1)c1cccc(Cl)c1)C2 (centres undefined),i,i,i,i,i,·,·,
C[N+]12CCC(CC1)C(OC(=O)C(O)(c1ccccc1)c1ccccc1)C2 (centres undefined),i,i,i,i,-8.82*,80.9%*,i,TRPC4 sel inh 2=i;TRPC4 spec=i;HEK293 MPD ctr 2-1=8.0%*;HEK293 MPD ctr-1=i
CN1CCN(CCC(C#N)(c2ccccc2)c2ccccc2)CC1,i,i,i,i,-7.24*,i,·,TRPC4 sel inh 2=i;TRPC4 spec=2.6%*;HEK293 MPD ctr 2-1=15.0%*;HEK293 MPD ctr-1=7.2%*
CCCCn1c(O)c(C(=O)/C=C/c2c[nH]c3ccccc23)c(=O)[nH]c1=O,i,i,i,247*,i,i,212.5%*,HEK293 MPD ctr-2=941.0%*;HEK293 MPD ctr 2-2=i;TRPC4 ctr mod=586.0%*;TRPC4/MOR inh 2=i

# Source: PubChem BioAssay
